According to ChEMBL document CHEMBL1125756, “Synthesis and antiarrhythmic activity of alpha-[(diarylmethoxy)methyl]-1-piperidineethanols” (1991):

Assays:
Canis familiaris [1] = assay: […] 20 min after a dose of 5 mg/kg given intravenously over a 5-min period in normal dogs.; format: functional, Canis lupus familiaris; conditions: route intravenous
Canis familiaris [2] = assay: […] at the end of the dose.(5 mg/kg was given intravenously over a 5-min period in normal dogs.); format: functional, Canis lupus familiaris
Canis familiaris [3] = assay: Degree of tachycardia in conscious normal dogs; 160-199; format: functional, Canis lupus familiaris
How it was run: (§1)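 Conscious normal dogs, trained to sit quietly while sling restrained, were given 5 mg/kg iv as an infusion over 5 min in isotonic saline. Heart rate came from continuous limb lead II ECG during a control period, at end of dose, and at 20 min and 1 h. Degree bands were ≥200, 160–199, and <160 beats/min after a rise of ≥20. Duration bands were >2 h, 0.5–2 h and <0.5 h. Two dogs were used.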

Canis familiaris [4] = assay: Percent of normal beats 1 hr after 5 mg/kg given over 5 min by i.v. infusion.; format: functional, Canis lupus familiaris; conditions: route intravenous
How it was run: (§2)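 Coronary-artery-ligated dogs with ventricular arrhythmias received 5 mg/kg iv in 10–20 mL isotonic saline, infused over 5 min. Limb lead II ECG was monitored continuously for up to 6 h or until activity ended. Percent normal sinus beats was scored at control, end of dose, 20 min and 1 h. Results are mean ± SEM for n≥3 and mean ± SD for n=2.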

Canis familiaris [5] = assay: Percent of normal beats 20 min after 5 mg/kg given over 5 min by i.v. infusion.; format: functional, Canis lupus familiaris; conditions: route intravenous; how it was run: as §2
Canis familiaris [6] = assay: Percent of normal beats after 5 mg/kg given over 5 min by i.v. infusion.; format: functional, Canis lupus familiaris; conditions: route intravenous; how it was run: as §2
Canis familiaris [7] = assay: […] 1 h after a dose of 5 mg/kg given intravenously over a 5-min period […].; format: functional, Canis lupus familiaris; conditions: route intravenous
How it was run: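 Dogs with coronary artery ligation and ventricular arrhythmia received 5 mg/kg iv in 10–20 mL isotonic saline, infused over 5 min. Limb lead II ECG was monitored continuously for up to 6 h. Percent normal sinus beats was scored at control, at end of dose, and at 20 min and 1 h. Values are mean ± SEM for three or more animals and mean ± SD for two.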

Canis familiaris [8] = assay: Period of tachycardiac effect in conscious normal dogs; format: functional, Canis lupus familiaris; how it was run: as §1
Canis familiaris [9] = assay: Activity rating following 5 mg/kg i.v. administration.; conditions: route intravenous
Canis familiaris [10] = assay: Degree of tachycardia in conscious normal dogs.; format: functional, Canis lupus familiaris
How it was run: (§3)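 Conscious normal dogs, trained to sit quietly while sling-restrained, received 5 mg/kg iv over 5 min, as in the ligated-dog protocol. Heart rate came from continuous limb lead II ECG at control, end of dose, 20 min and 1 h. Dogs above 140 beats/min were followed until the rate fell to 140. Degree was graded severe ≥200, moderate 160–199, slight <160 with a rise ≥20, none ≤20 change. Duration was graded long >2 h, moderate 0.5–2 h, short <0.5 h.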

Canis familiaris [11] = assay: […] 1 h after a dose of 5 mg/kg given intravenously over a 5-min period in normal dogs.; format: functional, Canis lupus familiaris; conditions: route intravenous
Canis familiaris [12] = assay: Period of tachycardiac effect in conscious normal dogs; 0.5-2; format: functional, Canis lupus familiaris; how it was run: as §3
Canis familiaris [13] = assay: Degree of tachycardiac effect in conscious normal dogs

SMILES | Heart rate (Canis familiaris [1]) [beats min-1] | Heart rate (Canis familiaris [2]) [beats min-1] | Rating (Canis familiaris [3]) [beats min-1] | Normal beats (Canis familiaris [4]) [%] | Normal beats (Canis familiaris [5]) [%] | Normal beats (Canis familiaris [6]) [%] | Heart rate (Canis familiaris [7]) [beats min-1] | Rating (Canis familiaris [8]) [h] | Activity rating (Canis familiaris [9]) | Rating (Canis familiaris [10]) [beats min-1] | Heart rate (Canis familiaris [11]) [beats min-1] | Rating (Canis familiaris [12]) [h] | Rating (Canis familiaris [13]) [beats min-1]
CC1CCCC(C)N1CC(O)CSC(c1ccccc1)c1ccccc1 (configuration not stated) | 148 | 185 | 160 | 42 | 49 | 95 | 148 | <0.5 | 51 | – | – | – | –
COc1ccccc1C(OCC(O)CN1C(C)CCCC1C)c1ccccc1OC (configuration not stated) | 232 | 234 | – | 33 | 62 | 100 | – | >2 | 57 | >200 | 232 | – | –
CCN(CC)CCNC(=O)c1ccc(N)cc1.Cl [PROCAINAMIDE HYDROCHLORIDE] | – | – | – | 34 | 66 | 72 | – | – | 52 | – | – | – | –
Cc1ccccc1C(OCC(O)CN1C(C)CCCC1C)c1ccccc1 (configuration not stated) | 153 | 153 | 160 | 81 | 71 | 87 | – | – | 68 | – | 134 | 0.5 | –
CC(OCC(O)CN1C(C)CCCC1C)c1ccccc1 (configuration not stated) | 101 | 156 | – | 11 | 16 | 62 | – | >2 | 13 | <160 | 144 | – | –
C[N+](C)(C)CC(O)COC(c1ccccc1)c1ccccc1 (configuration not stated) | 135 | 242 | – | 0 | 1 | 52 | – | – | 9 | >200 | 118 | 0.5 | –
Cc1ccccc1C(OCC(O)CN1C(C)CCCC1C)c1ccccc1C (configuration not stated) | 113 | 153 | – | 50 | 68 | 87 | – | <0.5 | 51 | <160 | 142 | – | –
CC1CCCC(C)N1CC(O)CNC(c1ccccc1)c1ccccc1.Cl.Cl (configuration not stated) | 132 | 141 | – | 30 | 47 | 92 | – | <0.5 | 44 | <160 | 122 | – | –
CC1CCCC(C)N1CC(O)COC(c1ccccc1)c1ccccc1 (configuration not stated) | 171 | 172 | 160 | 53 | 67 | 88 | – | – | 56 | – | 150 | 0.5 | –
Cc1ccccc1C(OCC(O)CN1CCCCC1C)c1ccccc1C.O=C(O)C(=O)O (configuration not stated) | – | – | – | 24 | 44 | 49 | – | – | 36 | – | – | – | –
CC1CCCC(C)[N+]1(C)CC(O)COC(c1ccccc1)c1ccccc1.[Cl-] (configuration not stated) | 152 | 167 | 160 | 28 | 33 | 15 | – | <0.5 | 15 | – | 101 | – | –
Cc1ccccc1C(OCC(O)CN1CCCCC1)c1ccccc1C.O=C(O)C(=O)O (configuration not stated) | – | – | – | 16 | 31 | 79 | – | – | 21 | – | – | – | –
CN(C)CC(O)COC(c1ccccc1)c1ccccc1.Cl (configuration not stated) | 115 | 121 | – | 15 | 25 | 61 | – | – | 19 | – | 110 | – | < 20
CC1CCC(C)N1CC(O)COC(c1ccccc1)c1ccccc1 (configuration not stated) | 117 | 140 | – | 12 | 39 | 96 | – | – | 36 | <160 | 102 | 0.5 | –
Cc1cccc(C)c1C(OCC(O)CN1C(C)CCCC1C)c1ccccc1 (configuration not stated) | – | – | – | 16 | 19 | 60 | – | – | 8 | – | – | – | –
Cc1cccc(C)c1C(OCC(O)CN1C(C)CCCC1C)c1c(C)cccc1C (configuration not stated) | – | – | – | 54 | 76 | 49 | – | – | 47 | – | – | – | –
CCN(CC)CC(=O)Nc1c(C)cccc1C.Cl | – | – | – | 9 | 23 | 86 | – | – | 20 | – | – | – | –
